Legend:
[1] = Therapeutic index, ratio of CC50 for human BE(2)-C cells to IC50 for Western equine encephalitis virus; conditions: read-out: Ratio CC50/IC50
[2] = Cytotoxicity against human BE(2)-C cells after 18 to 20 hrs by MTT assay; type: cell-based
[3] = test system: Western equine encephalitis virus; experiment: Antiviral activity against Western equine encephalomyelitis virus infected in human BE(2)-C cells assessed as inhibition of viral RNA replication after 18 to 20 hrs by luciferase reporter gene assay; type: functional, cell-based
[4] = molecular target: MDR1 (ABCB1, P-glycoprotein) (Homo sapiens, UniProt P08183); experiment: Inhibition of human MDR1 expressed in MDCK2 cells assessed as increase of rhodamine 123 uptake at 30 uM up to 240 mins relative to control; type: ADME, cell-based, MDCK-II; conditions: MDCK2 cells expressing human MDR1, probe rhodamine 123
Chain of MDR1 (ABCB1, P-glycoprotein) (P08183 whole entry): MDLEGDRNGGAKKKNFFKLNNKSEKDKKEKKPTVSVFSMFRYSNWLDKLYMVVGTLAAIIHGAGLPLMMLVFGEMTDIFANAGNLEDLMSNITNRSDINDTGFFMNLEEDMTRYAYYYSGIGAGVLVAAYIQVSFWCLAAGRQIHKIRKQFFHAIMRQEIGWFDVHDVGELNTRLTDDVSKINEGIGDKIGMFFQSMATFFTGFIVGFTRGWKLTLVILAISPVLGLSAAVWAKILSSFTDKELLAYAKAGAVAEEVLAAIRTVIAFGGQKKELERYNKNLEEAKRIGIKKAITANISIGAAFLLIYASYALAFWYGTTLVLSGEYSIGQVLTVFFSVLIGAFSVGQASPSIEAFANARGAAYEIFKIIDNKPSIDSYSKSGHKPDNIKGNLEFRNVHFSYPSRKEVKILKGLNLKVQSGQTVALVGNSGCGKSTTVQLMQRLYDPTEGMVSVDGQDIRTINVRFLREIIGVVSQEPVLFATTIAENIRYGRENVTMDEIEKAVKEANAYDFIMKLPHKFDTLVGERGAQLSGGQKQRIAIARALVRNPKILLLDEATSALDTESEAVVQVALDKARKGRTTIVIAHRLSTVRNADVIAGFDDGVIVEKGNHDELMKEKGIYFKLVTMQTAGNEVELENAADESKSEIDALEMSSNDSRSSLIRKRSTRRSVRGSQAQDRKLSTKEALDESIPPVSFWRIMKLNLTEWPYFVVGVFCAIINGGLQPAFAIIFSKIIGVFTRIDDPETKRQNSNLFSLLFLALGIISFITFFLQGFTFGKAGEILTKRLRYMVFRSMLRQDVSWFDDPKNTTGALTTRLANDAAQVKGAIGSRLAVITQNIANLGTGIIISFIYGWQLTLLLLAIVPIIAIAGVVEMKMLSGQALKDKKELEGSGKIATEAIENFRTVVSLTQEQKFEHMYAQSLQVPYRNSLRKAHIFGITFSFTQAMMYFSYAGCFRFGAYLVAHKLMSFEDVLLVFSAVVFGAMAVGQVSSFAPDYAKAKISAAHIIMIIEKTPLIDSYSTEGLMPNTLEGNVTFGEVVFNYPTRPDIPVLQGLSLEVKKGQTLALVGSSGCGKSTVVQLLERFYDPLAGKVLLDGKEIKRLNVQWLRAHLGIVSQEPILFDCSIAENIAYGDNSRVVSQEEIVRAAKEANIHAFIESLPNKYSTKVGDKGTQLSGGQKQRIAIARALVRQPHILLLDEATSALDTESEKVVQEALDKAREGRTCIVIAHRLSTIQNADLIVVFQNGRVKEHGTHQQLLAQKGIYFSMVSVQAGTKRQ
Procedure, shortened: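 Confluent MDR1-MDCKII cells (human Pgp-transfected) given fresh DMEM with 10 μM rhodamine 123, plus vehicle, tariquidar (5 μM) or compound (30 μM). Uptake at 37°C from 1 to 240 min, stopped by ice-cold PBS washes. Fluorescence read at ex 525/em 560-640 nm. Result expressed as % of same-day tariquidar effect, (Cav−Cveh)*100/(Ctar−Cveh). Triplicates on ≥3 occasions.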

Brain [5] = experiment: Drug level in C57BL/6 mouse brain at 20 mg/kg, ip after 12 hrs; type: ADME, organism-based; set-up: dose 20 mg/kg, route intraperitoneal; conditions: in vivo, BLD = below limit of detection
Procedure, shortened: (§1)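 Female C57BL/6 mice were given a single IP dose in 2% sterile DMSO/PBS. At each time point, duplicate mice had blood taken by cardiac puncture. They were then perfused with PBS, and the cerebrum was harvested and flash frozen on dry ice. Brain drug levels were quantified by LC/MS/MS and reported as ng/g; BLQ means below the limit of quantitation.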

Brain [6] = experiment: Drug level in C57BL/6 mouse brain at 20 mg/kg, ip after 2 hrs; type: ADME, organism-based; set-up: dose 20 mg/kg, route intraperitoneal; conditions: in vivo, BLD = below limit of detection; procedure, shortened: as §1
[7] = Drug level in C57BL/6 mouse brain at 20 mg/kg, ip after 30 mins; type: ADME, organism-based; set-up: dose 20 mg/kg, route intraperitoneal; conditions: read-out: Drug uptake
Procedure, shortened: (§2)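 C57BL/6 female mice given a single IP injection of compound in 2% sterile DMSO/PBS, at the stated dose. Duplicate mice per time point. Blood taken by cardiac puncture into EDTA and plasma separated. Cerebrum harvested after PBS perfusion and flash-frozen. Drug quantified by LC/MS/MS as ng/mL plasma or ng/g brain.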

Plasma [8] = experiment: Plasma concentration in C57BL/6 mouse at 20 mg/kg, ip after 12 hrs; type: ADME, organism-based; set-up: dose 20 mg/kg, route intraperitoneal; conditions: in vivo, BLD = below limit of detection; procedure, shortened: as §2
[9] = Plasma concentration in C57BL/6 mouse at 20 mg/kg, ip after 2 hrs; type: ADME, organism-based; set-up: dose 20 mg/kg, route intraperitoneal; procedure, shortened: as §2
[10] = Plasma concentration in C57BL/6 mouse at 20 mg/kg, ip after 30 mins; type: ADME, organism-based; set-up: dose 20 mg/kg, route intraperitoneal; procedure, shortened: as §2
Fort Morgan virus = experiment: Antiviral activity against Fort Morgan virus infected in human BE(2)-C cells assessed as reduction of viral titer at 25 uM after 24 hrs by plaque reduction assay (reference value: 47.1 +/- 10.5 x 10^6 pfu/ml); type: functional
[11] = Cytotoxicity against human BE(2)-C cells assessed as cell viability at 25 uM after 24 hrs by MTT assay relative to control; type: cell-based; conditions: read-out: Activity
[12] = test system: Western equine encephalitis virus; experiment: Antiviral activity against Western equine encephalomyelitis virus infected in human BE(2)-C cells assessed as reduction of viral titer at 25 uM after 24 hrs by plaque reduction assay (reference value: 25.7 +/- 5.2 x 10^6 pfu/ml); type: functional
[13] = Kinetic solubility of the compound; type: physicochemical
[14] = Half life in Balb-C mouse liver microsomes; type: ADME, Microsome
Procedure, shortened: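 Compound incubated with Balb-C mouse liver microsomes, and half-life determined for oxidative metabolism. Values are means of ≥2 independent incubations.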

Brain [15] = experiment: Drug level in C57BL/6 mouse brain at 30 mg/kg, ip after 12 hrs; type: ADME, organism-based; set-up: dose 30 mg/kg, route intraperitoneal; conditions: in vivo, BLD = below limit of detection; procedure, shortened: as §1
Brain [16] = experiment: Drug level in C57BL/6 mouse brain at 30 mg/kg, ip after 2 hrs; type: ADME, organism-based; set-up: dose 30 mg/kg, route intraperitoneal; conditions: in vivo, BLD = below limit of detection; procedure, shortened: as §1
Brain [17] = experiment: Drug level in C57BL/6 mouse brain at 30 mg/kg, ip after 30 mins; type: ADME, organism-based; set-up: dose 30 mg/kg, route intraperitoneal; conditions: in vivo, 0.5 h, BLD = below limit of detection; procedure, shortened: as §1
Plasma [18] = experiment: (§3) Plasma concentration in C57BL/6 mouse at 30 mg/kg, ip after 12 hrs; type: ADME, organism-based; set-up: dose 30 mg/kg, route intraperitoneal; conditions: mouse, in vivo, 12 h, BLD = below limit of detection; procedure, shortened: as §2
[19] = Plasma concentration in C57BL/6 mouse at 30 mg/kg, ip after 2 hrs; type: ADME, organism-based; set-up: dose 30 mg/kg, route intraperitoneal; procedure, shortened: as §2
[20] = Plasma concentration in C57BL/6 mouse at 30 mg/kg, ip after 30 mins; type: ADME, organism-based; set-up: dose 30 mg/kg, route intraperitoneal; procedure, shortened: as §2
[21] = as §3; type: ADME, organism-based; set-up: dose 30 mg/kg, route intraperitoneal; conditions: C57BL/6, mouse, plasma; procedure, shortened: as §2

SMILES	CC50 ([2]; be(2)-c) [µM]	IC50 [3] [µM]	inhibition at 4 h, 30 µM [4] [%]	Activity (Fort Morgan virus) [×10⁶ PFU/ml]	viability at 24 h, 25 µM [11] [%]	Activity [12] [×10⁶ PFU/ml]	Kinetic_solubility [13] [µM]	t1/2 [14] [min]	CC50 ([2]; BE(2)-C cells) [µM]	Drug uptake (Brain [15])	Drug uptake (Brain [16])	Drug uptake (Brain [17])	concentration at 2 h [19] [ng/mL]	concentration at 0.5 h [20] [ng/mL]	other results
O=C(NCCc1ccncc1)C1CCN(C(=O)c2cc3ccccc3n2Cc2c(F)cccc2F)CC1	34.5	1.3	28.5												selectivity ratio [1]: 50
O=C(NCCc1ccncc1)C1CCN(C(=O)c2cccn2Cc2ccc(Cl)cc2)CC1		0.7	-1.2	23.8	59.1	4.9	125	2.9	> 100						Drug uptake (Brain [5]): BLD; Drug uptake (Brain [6]): BLD; concentration at 0.5 h [7]: 19 ng/g; Cp (Plasma [8]): BLD; concentration at 2 h [9]: 5 ng/mL; concentration at 0.5 h [10]: 124 ng/mL
C[C@@H](NC(=O)C1CCN(C(=O)c2cc3ccccc3n2Cc2ccc(Cl)cc2)CC1)c1ccccc1		6.5	24.4	39.3	36.7	8.8	8	2.1	> 100	BLD	BLD	BLD	30	10	Cp (Plasma [18]): BLD
O=C(NCCc1ccncc1)C1CCN(C(=O)c2cc3ccccc3n2Cc2ccc(Cl)cc2)CC1	49.9	0.5	30.9	4.9	60.7	0.5	31	11.5		BLD	BLD	BLD	79	59	concentration at 12 h [21]: 23 ng/mL

Source: ChEMBL document CHEMBL3085701, “Optimization of novel indole-2-carboxamide inhibitors of neurotropic alphavirus replication” (J Med Chem, 2013)
